Experiments:
Leishmania pifanoi = assay: Antileishmanial activity against miltefosine-sensitive Leishmania pifanoi MHOM/VE/60/Ltrod amastigotes by MTT assay; type: functional; settings: read-out: LD50 (the source's name)
Summary of the method: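 Axenic amastigotes from late exponential phase, washed twice, seeded at 2 × 10^6 parasites mL-1 in growth medium with compound for 120 h at 32 °C. Then washed in Hanks+Glc, given 0.5 mg mL-1 MTT for 2 h at 32 °C, SDS 10% overnight at 37 °C, absorbance 595 nm. Triplicates, repeated at least twice; LD50 (50% proliferation inhibition) with SE.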

Leishmania donovani [1] = assay: Antileishmanial activity against miltefosine-sensitive Leishmania donovani MHOM/ET/67/L82 promastigotes by MTT assay; type: functional; settings: read-out: LD50 (the source's name)
Summary of the method: (§1)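 Promastigotes from late exponential phase, washed twice, seeded at 2 × 10^6 parasites mL-1 in RPMI with 10% heat-inactivated FCS and 2 mM glutamine, exposed to compound 72 h at 26 °C. Washed in Hanks+Glc, MTT 0.5 mg mL-1 for 2 h at 26 °C, formazan dissolved in 10% SDS overnight at 37 °C, A595. Triplicates, two or more experiments; LD50 with SE.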

Leishmania donovani [2] = assay: Antileishmanial activity against miltefosine-resistant Leishmania donovani MHOM/ET/67/L82R40 promastigotes by MTT assay; type: functional; settings: read-out: LD50 (the source's name); summary of the method: as §1
Leishmania donovani [3] = assay: Intracellular drug concentration in miltefosine-sensitive Leishmania donovani promastigotes at 7.5 uM after 2 hrs; settings: in vivo
Leishmania donovani [4] = assay: Drug level per mg of protein in miltefosine-sensitive Leishmania donovani promastigotes at 15 uM after 2 hrs; type: ADME, organism-based; settings: in vivo
Summary of the method: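 Late-exponential L. donovani promastigotes (MHOM/ET/67/L82) washed twice in Hanks+Glc, resuspended at 1.5 × 10^7 parasites mL-1 in the same medium with the analogue, incubated 2 h at 26 °C to reach steady intracellular accumulation. Analogue extracted and quantified by HPLC against calibration plots; expressed per mg protein.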

Row | Compound | LC50 (Leishmania pifanoi) [µM] | LC50 (Leishmania donovani [1]) [µM] | LC50 (Leishmania donovani [2]) [µM] | Intracellular concentration (Leishmania donovani [3]) [mM] | Drug uptake (Leishmania donovani [4]) [nmol/mg]
1 | C[N+](C)(C)CCOP(=O)([O-])OCCCCC/C=C/C=C/C=C/C=C/c1ccccc1 | 26 | 28.6 | > 60 |  | 
2 | C[N+](C)(C)CCOP(=O)([O-])OCCCCCC#C/C=C/C=C/C=C/c1ccccc1 | 26.5 | 29.6 | > 60 | 0.7 | 7.6
3 | OCCCCCC#C/C=C/C=C/C=C/c1ccccc1 | > 150 | > 150 | > 150 |  | 
4 | COC(COCCCCCCC/C=C/C=C/C=C/C=C/c1ccccc1)COP(=O)([O-])OCC[N+](C)(C)C (racemic) | 22.5 | 9 | > 60 |  | 
5 | CCCCCCCCCCCCCCCCOP(=O)([O-])OCC[N+](C)(C)C [MILTEFOSINE] | 26.3 | 12.5 | > 60 |  | 
